The results in this text go back to ChEMBL document CHEMBL5653631, “A Potent and Selective ULK1 Inhibitor Suppresses Autophagy and Sensitizes Cancer Cells to Nutrient Stress” (iScience, 2018).

The target in assay [1] is Activated CDC42 kinase 1 (Homo sapiens) (UniProt Q07912). Put plainly: Inhibition of human recombinant ACK at 40 nM in presence of ATP by radiometric assay relative to control. The method, boiled down:
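Panel of 327 recombinant human kinases in radiometric activity assays, each screened in duplicate at a single inhibitor concentration; percent activity remaining relative to vehicle control, percent inhibition taken as 100 minus activity remaining.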

Assay [2] has as its target Rho-associated protein kinase 1 (Homo sapiens) (UniProt Q13464). Briefly: Inhibition of human recombinant ROCK1 at 40 nM in presence of ATP by radiometric assay relative to control.
Assay [3] deals with Tyrosine-protein kinase Blk (Homo sapiens) (UniProt P51451). Briefly: Inhibition of human recombinant BLK at 40 nM related to control ULK1. The method, boiled down:
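Radiometric activity assays in a panel of 327 human recombinant kinases, each run in duplicate at one inhibitor concentration. Activity remaining is expressed as percent of vehicle control, and percent inhibition is calculated as 100% minus percent activity remaining.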

The target in assay [4] is Vascular endothelial growth factor receptor 2 (Homo sapiens) (UniProt P35968). Put plainly: Inhibition of human recombinant KDR at 40 nM related to control ULK1.
In assay [5] the target is T1, Testis-specific serine/threonine-protein kinase 2 (Homo sapiens) (UniProt Q96PF2).
T1 sequence (whole entry): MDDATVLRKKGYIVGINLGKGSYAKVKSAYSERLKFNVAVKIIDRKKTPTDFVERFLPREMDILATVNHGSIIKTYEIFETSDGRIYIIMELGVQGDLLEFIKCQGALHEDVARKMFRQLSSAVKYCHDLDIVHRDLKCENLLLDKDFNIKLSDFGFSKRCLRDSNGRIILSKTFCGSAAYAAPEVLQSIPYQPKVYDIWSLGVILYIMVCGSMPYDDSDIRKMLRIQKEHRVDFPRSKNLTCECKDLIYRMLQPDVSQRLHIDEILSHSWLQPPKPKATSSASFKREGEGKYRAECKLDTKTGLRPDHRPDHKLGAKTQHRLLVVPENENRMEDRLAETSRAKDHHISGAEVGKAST
Briefly: Inhibition of human recombinant TSSK2 at 40 nM related to control ULK1.

In assay [6] the target is Hepatocyte growth factor receptor MET (Homo sapiens) (UniProt P08581). Briefly: Inhibition of human recombinant MET at 40 nM in presence of ATP by radiometric assay relative to control.
In assay [7] the target is Tyrosine-protein kinase Blk (Homo sapiens) (UniProt P51451). Briefly: Inhibition of human recombinant BLK at 500 nM in presence of ATP by radiometric assay relative to control. Put shortly: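 Part of a radiometric in vitro activity panel of 327 recombinant human kinases. Each kinase was tested in duplicate at one inhibitor concentration. Activity remaining was expressed as a percentage of the vehicle control, and percent inhibition was taken as 100 minus that value.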

For assay [8], the target named is Serine/threonine-protein kinase N2 (Homo sapiens) (UniProt Q16513). Put plainly: Inhibition of human recombinant PKN2 at 500 nM in presence of ATP by radiometric assay relative to control.
Assay [9] has as its target Cyclin-dependent kinase-like 1 (Homo sapiens) (UniProt Q00532). Briefly: Inhibition of human recombinant CDKL1 at 15 nM in presence of ATP by radiometric assay relative to control.
Assay [10] addresses Dual specificity protein kinase CLK1 (Homo sapiens) (UniProt P49759). Put plainly: Inhibition of human recombinant CLK1 at 15 nM in presence of ATP by radiometric assay relative to control.
Assay [11] concerns the target Insulin receptor (Homo sapiens) (UniProt P06213). Briefly: Inhibition of human recombinant INSR at 15 nM in presence of ATP by radiometric assay relative to control.
For assay [12], the target named is Mitogen-activated protein kinase 10 (Homo sapiens) (UniProt P53779). Briefly: Inhibition of human recombinant JNK3 at 15 nM in presence of ATP by radiometric assay relative to control.
For assay [13], the target named is Serine/threonine-protein kinase PLK1 (Homo sapiens) (UniProt P53350). Put plainly: Inhibition of human recombinant PLK1 at 15 nM in presence of ATP by radiometric assay relative to control.
Assay [14] deals with T2, Ephrin type-B receptor 2 (Homo sapiens) (UniProt P29323).
T2 sequence (whole entry): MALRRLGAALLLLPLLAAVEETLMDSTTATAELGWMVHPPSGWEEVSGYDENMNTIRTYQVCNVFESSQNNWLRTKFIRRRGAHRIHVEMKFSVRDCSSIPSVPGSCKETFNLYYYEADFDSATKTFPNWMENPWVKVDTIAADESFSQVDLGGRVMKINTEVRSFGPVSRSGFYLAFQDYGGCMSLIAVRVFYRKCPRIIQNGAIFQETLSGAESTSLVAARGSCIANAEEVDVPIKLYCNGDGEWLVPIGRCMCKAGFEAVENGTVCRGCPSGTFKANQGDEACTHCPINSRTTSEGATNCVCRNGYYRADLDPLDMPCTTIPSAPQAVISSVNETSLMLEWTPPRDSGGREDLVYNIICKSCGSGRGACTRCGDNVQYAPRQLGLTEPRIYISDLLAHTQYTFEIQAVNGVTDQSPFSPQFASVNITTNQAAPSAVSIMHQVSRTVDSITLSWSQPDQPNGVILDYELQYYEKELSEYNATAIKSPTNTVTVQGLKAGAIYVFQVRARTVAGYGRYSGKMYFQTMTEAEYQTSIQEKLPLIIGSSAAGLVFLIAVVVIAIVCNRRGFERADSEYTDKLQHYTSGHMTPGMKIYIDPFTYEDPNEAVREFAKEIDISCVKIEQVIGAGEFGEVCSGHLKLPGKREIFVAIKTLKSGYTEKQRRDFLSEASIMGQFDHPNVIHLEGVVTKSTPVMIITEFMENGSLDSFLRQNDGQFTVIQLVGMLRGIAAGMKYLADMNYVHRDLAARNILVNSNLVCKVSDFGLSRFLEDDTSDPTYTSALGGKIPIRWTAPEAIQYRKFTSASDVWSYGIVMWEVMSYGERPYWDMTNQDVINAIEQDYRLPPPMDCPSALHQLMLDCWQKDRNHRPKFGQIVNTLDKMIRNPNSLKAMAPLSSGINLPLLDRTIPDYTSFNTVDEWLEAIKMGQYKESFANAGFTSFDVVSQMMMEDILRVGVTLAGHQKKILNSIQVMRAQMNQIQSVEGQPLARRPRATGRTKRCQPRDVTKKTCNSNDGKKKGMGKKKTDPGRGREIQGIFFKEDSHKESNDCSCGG
Put plainly: Inhibition of human recombinant EphB2 at 15 nM related to control ULK1.

Assay [15] concerns the target Insulin-like growth factor 1 receptor (Homo sapiens) (UniProt P08069). Put plainly: Inhibition of human recombinant IGF1R at 15 nM related to control ULK1.
Assay [16] has as its target Serine/threonine-protein kinase WNK2 (Homo sapiens) (UniProt Q9Y3S1). Briefly: Inhibition of human recombinant Wnk2 at 15 nM related to control ULK1.
Assay [17] addresses Activin receptor type-2A (Homo sapiens) (UniProt P27037). Briefly: Inhibition of human recombinant ACTR2 at 15 nM related to control ULK1.

For the compound `O=C(N[C@@H](C1CC1)C(F)(F)F)c1cc(-c2cnn3cc(-c4ccc(F)cc4)cnc23)cs1`, the inhibition in [1] was determined as 17%; in [2], 0%; in [6] it was 16%. Moreover, the fold change (FC) was 0.23 in [3], 0.07 in assay [4] and 0 in [5].

On to `CNC(=O)c1ccccc1Oc1nc(Nc2cc(OC)c(OC)c(OC)c2)ncc1Br`, for which the figures for the inhibition in assay [7] and in [8] were 29% and 0%, respectively.

For the compound `CC(C)[C@H](NC(=O)c1cc(-c2cnn3cc(-c4ccc(OCCN5CCCCC5)cc4)cnc23)cs1)C(F)(F)F`, the inhibition in assay [9] is 24%; in assay [10] it was 84%; in assay [11], 0%; in assay [12], 7%; in assay [13], 1%. Further, the fold change (FC) was determined as 0.08 in assay [14], 0 in assay [15], 0.02 in assay [16] and 0.05 in assay [17].
